Assay outcomes as filed in PubChem BioAssay.
A selection: hits, their analogues and other compounds. The true share with any hit is near 3.1%.
KCNQ1 block: inhibitors of human KCNQ1 potassium channel; P51787; CHO-K1 KCNQ1, FluxOR thallium flux fluorescence; stronger effect = higher value; B-score at 10 µM; 1.3% of 310,000 active; AID 2642;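 active = compounds whose thallium flux B-score, printed positive for inhibition, exceeds three library SD while starting fluorescence stays within three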;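 note: channel opened by potassium depolarization with thallium stimulus after 20 min compound exposure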
KCNK3 inh: human KCNK3 channel inhibition, primary screen; O14649; CHO-KCNK3 thallium flux, FluxOR fluorescence; stronger effect = lower value; B-score at 10 µM; 0.84% of 340,000 active;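 active = B-score under library mean minus 4 SD, starting fluorescence ratio at most library mean plus 5 SD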;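 note: more negative B-score means stronger inhibition of thallium flux through KCNK3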
hERG protect: compounds protecting human hERG from proarrhythmic drug block; Q12809; CHO-hERG, FluxOR thallium flux, dofetilide IC70 present; activation (rescue from dofetilide block), less the hit threshold, % at 10 µM; 0.51% of 310,000 active;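 active = activation above the mean of controls blocked by dofetilide plus 5 SD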;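 note: thallium influx through hERG after potassium depolarization seen as dye fluorescence rise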
KCNQ1 act: human KCNQ1 channel potentiation or activation; P51787; CHO-K1 KCNQ1, thallium flux FluxOR fluorescence; stronger effect = higher value; B-score at 10 µM; 0.35% of 310,000 active;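 active = fluorescence ratio B-score, a plate-corrected score, at least three library SD, with initial intensity B-score within 5 SD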
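Assay system: CHO-K1 cells stably expressing KCNQ1; Medium: assay buffer with matched DMSO; Also added: K+/Tl+ depolarizing stimulus; Dosing: single dose; Timing: dye 90 min, compound 20 min, room temperature; Measured by: kinetic FluxOR thallium fluorescence, 10-s 1-Hz baseline, 110-s post-stimulus read; Read-out: peak-minus-minimum fluorescence over initial fluorescence, negative-control normalized, B-scored.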
KCNK9 inh: human KCNK9 channel inhibition. Q9NPC2. HEK293 KCNK9, FluxOR thallium flux fluorescence; stronger effect = lower value. B-score at 10 µM. 1.2% of 310,000 active;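 active = ratio B-score over 3 SD below the library mean, with starting fluorescence within 5 SD of its mean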;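 note: negative B-score means less thallium flux so channel inhibition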
Target sequence (Q9NPC2 whole entry, looked up): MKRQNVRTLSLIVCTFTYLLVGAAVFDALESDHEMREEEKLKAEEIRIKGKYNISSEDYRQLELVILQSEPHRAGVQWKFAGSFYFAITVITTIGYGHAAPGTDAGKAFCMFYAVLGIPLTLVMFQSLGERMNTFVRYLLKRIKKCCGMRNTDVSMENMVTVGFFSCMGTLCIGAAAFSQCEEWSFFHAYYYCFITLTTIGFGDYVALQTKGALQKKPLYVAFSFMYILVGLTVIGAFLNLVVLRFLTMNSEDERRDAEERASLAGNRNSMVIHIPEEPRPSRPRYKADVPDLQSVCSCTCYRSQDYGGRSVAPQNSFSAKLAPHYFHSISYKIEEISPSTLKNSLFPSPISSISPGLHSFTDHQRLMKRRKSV
KCNK9 block conf: confirmation of human KCNK9 potassium channel inhibitors; HEK293 KCNK9 cells, FluxOR thallium flux fluorescence; inhibition, % at 10 µM; shares compounds with KCNK9 inh; 43% of 4,900 active;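 active = thallium signal inhibited by more than 5 SD of the compound-free buffer control wells, on both duplicate plates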;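 note: 0% = assay buffer control wells without compound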
Kir2-1 spec: mouse Kir2.1 off-target activity of KCNK9 modulators; shares compounds with KCNK9 inh; Kir2.1 cells, FluxOR thallium flux fluorescence; inhibition, % at 10 µM; 4% of 4,900 active;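 active = thallium signal drop more than 5 SD beyond the mean of the no-compound control wells, seen in both duplicate plates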;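 note: signal is fluorescence rise after thallium addition divided by baseline fluorescence; plate controls were assay buffer only for no effect and full block by chlorpromazine control for full effect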
KCNK9 uninduced: second check of KCNK9 modulator effects in non-induced HEK293 cells. FluxOR thallium flux. shares compounds with KCNK9 inh. inhibition, % at 10 µM. 40% of 4,900 active;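 active = thallium signal drop beyond 5 SD of the untreated control mean, on both duplicate plates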;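 note: plate controls were buffer only IC0 wells for no effect and SID17386958 at its maximal inhibitory level for full effect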
The depositor's hits bear a star; i = inactive; nt = no result given.

SMILES | KCNQ1 block | KCNK3 inh | hERG protect | KCNQ1 act | KCNK9 inh | KCNK9 block conf | Kir2-1 spec | KCNK9 uninduced
COC(=O)c1ccc(S(=O)(=O)N2CCN(C(c3ccccc3)c3ccccc3)CC2)n1C | i | i | -3.2 | i | i | i | i | i
CC(C)(C)n1nnnc1C(c1cccs1)N(Cc1cccnc1)Cc1ccccc1Cl (stereo not given) | i | i | -8.7 | i | -19.2* | 70.0%* | i | 54.5%*
COc1ccc(-n2nc3c(c2NC(=O)COc2ccccc2)CS(=O)C3)cc1 (stereo not given) | i | i | -10.0 | i | i | nt | nt | nt
N#Cc1ccc(CSc2ccc(S(=O)(=O)N3CCCC3)cn2)cc1 | nt | i | nt | nt | nt | nt | nt | nt
Cc1cccc(CSc2nc(N)c(C#N)c(-c3cccs3)c2C#N)c1 | i | i | -6.8 | i | -8.54* | 47.5%* | i | 46.5%*
Cc1cccc(NS(=O)(=O)c2ccc(C)c(C(=O)NCCCN3CCOCC3)c2)c1 | nt | i | nt | nt | nt | nt | nt | nt
CCc1ccc(CN(Cc2cccnc2)C(=O)/C=C/c2ccc(OC)cc2)cc1 | i | i | -14.2 | i | i | i | i | i
CC(C)(C)OC(=O)[C@H](Cc1ccccc1)NC(=O)c1nc[nH]c1C(=O)N1CCc2ccccc2C1 | i | i | -12.0 | i | i | i | i | i
O=C(Sc1ccc(Cl)cc1)c1cccc(Cn2cc(C(F)(F)F)ccc2=O)c1 | i | i | -2.4 | i | -13.6* | 34.5%* | i | 34.5%*
Cc1[nH]nc(-c2ccc(OCc3cnn(-c4ccccc4)c3)c(C)c2O)c1Oc1ccccc1 | i | i | -6.6 | i | i | nt | nt | nt
Cc1[nH]n(C2=NCCS2)c(=O)c1N=Nc1ccccc1 | i | i | -15.9 | i | -11.5* | i | i | 31.5%*
Cc1ccc(CNC(=O)CCC2CCCN(Cc3cccc4cccnc34)C2)o1 (stereo not given) | i | i | -9.0 | i | i | nt | nt | nt
COc1ccc(OC)c(S(=O)(=O)N2CCN(c3ccccc3)CC2)c1 | i | i | -10.7 | i | i | nt | nt | nt
N#C/C(=C/c1ccc(N2CCCCC2)o1)C(=O)Nc1ccc2ccccc2c1 | i | i | -21.6 | i | i | nt | nt | nt
C=CCSc1nc(-c2ccc(OC)cc2)c(C#N)c(=O)n1CC=C | i | i | -7.8 | i | -8.73* | i | i | i
Cc1nn(Cc2ccccc2)c(=O)n1N(C)c1ncc(C(F)(F)F)cc1Cl | i | i | -3.9 | i | i | i | i | i
CN(Cc1ccccc1)C(=O)CSc1nc2ccccc2c(=O)n1Cc1ccco1 | i | i | -19.0 | i | i | i | i | i
O=S(=O)(c1ccc(OC(F)(F)F)cc1)N1CCCC(c2ccccc2)C1 (stereo not given) | i | i | -3.5 | i | -11.1* | i | i | i
Nc1nc2n(n1)C(=O)CC(c1ccccc1[N+](=O)[O-])N2 (stereo not given) | i | i | -18.5 | i | i | nt | nt | nt
Cc1ccc([N+](=O)[O-])c(OCCN2CCC(Cc3ccccc3)CC2)c1 | i | i | -29.0 | i | i | i | i | i
O=C(Nc1ccc(N2CCOCC2)cc1)c1cccc2c(Br)cccc12 | i | i | -6.5 | i | i | nt | nt | nt
Cn1c(COc2ccc(Cl)cc2)nnc1SCc1ncc(-c2ccccc2)o1 | i | i | -6.1 | i | i | nt | nt | nt
Cc1cc(C)nc(N=Nc2c(O)n(Cc3ccc(Cl)cc3)c3ccccc23)n1 | i | i | -3.9 | i | -18.2* | 72.0%* | i | 26.5%*
Cc1cnc(=O)[nH]c1SCc1ccc(C(F)(F)F)cc1 | i | i | -4.7 | i | i | nt | nt | nt
O=C(N/N=C/c1cc(Cl)cc([N+](=O)[O-])c1O)c1cc(-c2ccccn2)nc2ccccc12 | i | i | -17.6 | i | i | i | i | 28.0%*
SMILES | KCNQ1 block | KCNK3 inh | hERG protect | KCNQ1 act | KCNK9 inh | KCNK9 block conf | Kir2-1 spec | KCNK9 uninduced
CCC1=C2CC[C@H]3C(=O)NC(=O)[C@H]3[C@H]2[C@@]2(Cc3ccccc3)C(=NCC(=O)OC)OC(=O)N2C1=O | nt | i | nt | nt | nt | nt | nt | nt
O=C(NCCC1=CCCCC1)NC12CC3CC(CC(C3)C1)C2 | 6* | i | -22.1 | i | i | i | i | i
Cc1ccc(NC(=O)CN(C)Cc2cccs2)cc1Cl | i | i | -12.5 | i | -16.2* | 68.0%* | i | 32.5%*
C=CC(=O)Nc1cccc(Oc2cc(Cl)nc3[nH]ccc23)c1 | nt | i | nt | nt | nt | nt | nt | nt
CN(Cc1cccnc1)C(=O)c1cc(S(=O)(=O)Nc2ccccc2F)ccc1Cl | nt | i | nt | nt | nt | nt | nt | nt
CC[C@]12c3[nH]c4ccccc4c3CCN1C(=O)C(CC(=O)NCc1cccc(C(F)(F)F)c1)C[C@@H]2C(=O)N1CCN(C(=O)c2ccco2)CC1 (stereo not given in full) | nt | i | nt | nt | nt | nt | nt | nt
COc1cc(OC)c(-c2sc(Nc3ccccc3)n[n+]2-c2ccc(F)cc2)cc1OC | i | i | -1.7 | i | i | nt | nt | nt
O=C(/C=C/c1ccccc1)NC(NC(=S)Nc1cccc(Cl)c1)C(Cl)(Cl)Cl (stereo not given) | i | i | -12.3 | i | i | nt | nt | nt
Cc1ccc(C(=O)N2CC(C)OC(C)C2)cc1S(=O)(=O)N1CCCCC1 (stereo not given) | nt | i | nt | nt | nt | nt | nt | nt
Cc1cc(OCc2cc(C(=O)N(C)CCOc3ccccc3)no2)cc(C)c1Cl | i | i | -6.0 | i | i | i | i | i
CSCc1ccc(C(=O)N2CCCC(Nc3ccc(F)cc3)C2)o1 (stereo not given) | i | i | -15.0 | i | i | i | 33.0%* | i
Cc1ccc(C2NC(c3ccc(C)cc3)C(C)C(=NO)C2C)cc1 (stereo not given) | i | i | -10.3 | i | i | i | i | i
CCOC(=O)c1cc(-c2ccccc2)sc1NC(=O)C(C)Sc1nnnn1C (stereo not given) | i | i | -14.2 | i | -16.9* | 61.0%* | i | 36.5%*
Cc1ccc(OCCN(C)C(=O)c2cc(COc3ccc(F)cc3F)on2)cc1 | i | i | -13.7 | i | i | i | i | i
Cc1cc(C)nc(SCC2COc3ccccc3O2)n1 (stereo not given) | i | i | -10.9 | i | i | nt | nt | nt
C[C@H](CO)N1C[C@H](C)[C@@H](CN(C)S(=O)(=O)c2cccs2)Oc2ccc(NC(=O)c3ccncc3)cc2C1=O | nt | i | nt | nt | nt | nt | nt | nt
CC(C)C[C@H](NC(=O)c1nc[nH]c1C(=O)NCc1ccc(CNC(=O)OC(C)(C)C)cc1)C(=O)OC(C)(C)C | i | i | -7.1 | i | -8.84* | 31.5%* | i | 29.0%*
